According to ChEMBL document CHEMBL1130345, “A technetium-99m SPECT imaging agent which targets the dopamine transporter in primate brain” (J Med Chem, 1997):
Values joined by “and” are separate entries in the source; they are usually repeats but may differ in a detail not shown here. Equal values may be shown once.

Assays:
[1] = molecular target: Sodium-dependent dopamine transporter (Macaca fascicularis, UniProt Q9GJT6); assay: Inhibition of [3H]WIN-35428 binding to dopamine transporter using of Cynomolgus monkey caudate-putamen; format: tissue-based
Sequence of Sodium-dependent dopamine transporter (Q9GJT6 whole entry): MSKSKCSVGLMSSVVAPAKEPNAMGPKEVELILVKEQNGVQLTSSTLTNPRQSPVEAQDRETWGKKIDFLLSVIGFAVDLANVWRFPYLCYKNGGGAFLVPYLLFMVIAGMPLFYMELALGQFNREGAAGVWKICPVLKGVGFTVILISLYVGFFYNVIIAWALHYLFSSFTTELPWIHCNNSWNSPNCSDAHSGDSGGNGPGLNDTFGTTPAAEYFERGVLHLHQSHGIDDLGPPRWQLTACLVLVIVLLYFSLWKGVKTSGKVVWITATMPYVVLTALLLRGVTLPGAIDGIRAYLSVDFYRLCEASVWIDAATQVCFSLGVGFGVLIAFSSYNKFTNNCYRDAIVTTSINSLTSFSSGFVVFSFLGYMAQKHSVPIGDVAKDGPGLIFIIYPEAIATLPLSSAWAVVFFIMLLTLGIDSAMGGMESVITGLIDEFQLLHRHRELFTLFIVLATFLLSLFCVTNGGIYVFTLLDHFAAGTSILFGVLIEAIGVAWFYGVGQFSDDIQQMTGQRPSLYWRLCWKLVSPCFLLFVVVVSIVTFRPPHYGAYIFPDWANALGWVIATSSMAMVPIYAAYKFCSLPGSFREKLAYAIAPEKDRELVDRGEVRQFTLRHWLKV
Summary of the method: (§1)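 Caudate-putamen membranes (washed in 50 mM Tris-HCl pH 7.4, 3800g spins) incubated at 4 mg original wet tissue/mL with 0.3 nM [3H]WIN35,428 and 7–14 competitor concentrations in 50 mM Tris-HCl/100 mM NaCl pH 7.4, 2 h at 0–4 °C. Filtered on BSA-soaked GF/B filters, scintillation counting. Nonspecific binding defined with 30 μM (–)-cocaine. IC50 computed by EBDA; independent experiments in triplicate.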

[2] = molecular target: Sodium-dependent serotonin transporter; assay: Inhibition of [3H]- citalopram binding to serotonin transporter of Cynomolgus monkey caudate-putamen; format: tissue-based
Summary of the method: as §1, with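 “1” for “0.3”, “[3H]citalopram” for “[3H]WIN35,428”, “polyethylenimine-soaked” for “BSA-soaked”, “1” for “30”, “fluoxetine.” for “(–)-cocaine.”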

Macaca fascicularis = organism: Macaca fascicularis; assay: Relative affinity for dopamine and serotonin transporters

Row | Compound | IC50 [1] | IC50 [2] [nM] | Ratio (Macaca fascicularis)
1 | [N-[2-[(3'-N'-PROPYL-3''ALPHA-(BIS(4-FLUORORPHENYL)METHOXY)TROPANE-2''BETA-CARBOXYLIC ACID METHYL ESTER)(2-MERCAPTOETHYL)AMINO]ACETYL]-2-AMINOETHANETHIOLATO]RHENIUM(V) OXIDE (DIASTEREOMERIC MIX) [listing 1 of 2 here] | 482 nM and 616 nM and 343 nM |  | 
2 | COC(=O)[C@@H]1C2CCC(C[C@@H]1OC(c1ccc(F)cc1)c1ccc(F)cc1)N2CCCc1ccccc1 (stereo not given in full) |  | 19.7 | 
3 | [N-[2-[(3'-N'-PROPYL-3''ALPHA-(BIS(4-FLUORORPHENYL)METHOXY)TROPANE-2''BETA-CARBOXYLIC ACID METHYL ESTER)(2-MERCAPTOETHYL)AMINO]ACETYL]-2-AMINOETHANETHIOLATO]RHENIUM(V) OXIDE (DIASTEREOMERIC MIX) [listing 2 of 2 here] |  |  | 90
4 | COC(=O)[C@@H]1C2CCC(C[C@@H]1OC(c1ccc(F)cc1)c1ccc(F)cc1)N2CCCCCc1ccccc1 (stereo not given in full) |  | 550 | 6
5 | COC(=O)C1C(c2ccc(F)cc2)CC2CCC1N2CCCCCc1ccccc1 (stereo not given) | 3.4 nM | 49.9 | 15
6 | COC(=O)C1C(c2ccc(F)cc2)CC2CCC1N2Cc1ccccc1 (stereo not given) | 58.9 nM | 1070 | 18
7 | COC(=O)[C@@H]1C2CCC(C[C@@H]1OC(c1ccc(F)cc1)c1ccc(F)cc1)N2Cc1ccccc1 (stereo not given in full) |  | 4970 | 
8 | COC(=O)C1C(c2ccc(F)cc2)CC2CCC1N2CCCc1ccccc1 (stereo not given) | 1.4 nM | 133 | 95
